Reference: paper PMC10762718 (RSC Advances, 2024)

Experiments:
Format in all cases: cell-based
[1] = tested on: MDA-MB-231 (human breast cancer) cells; assay: MTT cell viability assay, MDA-MB-231; details: for inhibition at 25 µM: MDA-MB-231
Method in brief: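 MDA-MB-231 cells were grown as a monolayer in DMEM with 10% heat-inactivated FBS and 1% penicillin-streptomycin at 37 °C in humidified CO2, subcultured every third day with trypsin-EDTA, and used before passage 8. Cells were exposed 72 h to 10, 25 and 50 μM. Medium was removed, MTT added for 3 h at 37 °C, formazan dissolved in DMSO and read at 595 nm. Viability is relative to untreated control, triplicates, ±SD. IC50 comes from the viability-versus-concentration plot.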

MDA-MB-453 cells = assay: MTT cell viability assay, MDA-MB-453; details: for IC50 against MDA-MB-453 cells: tested at 1, 10 and 25 μM
Method in brief: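 MDA-MB-453 (HER2-positive) cells were exposed to test compound at 1, 10 and 25 μM for 72 h. After medium removal, MTT was added for 3 h at 37 °C in CO2. Formazan was dissolved in DMSO and absorbance read at 595 nm. Percent viable cells are relative to untreated control cells.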

[2] = MTT cell viability assay, normal MCF-10A cells; details: human, MCF-10A normal mammary epithelial cells
Method in brief: (§1)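 Normal mammary epithelial MCF-10A cells were exposed to test compound at 25, 50 and 100 μM for 72 h. Cells were then given MTT after medium removal, 3 h at 37 °C in CO2. Formazan was dissolved in DMSO and absorbance read at 595 nm. Viability is expressed as percent of untreated control cells.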

[3] = tested on: normal mammary epithelial MCF-10A cells; assay: MTT cell viability assay, normal MCF-10A cells; details: tested at 25, 50 and 100 μM
Method in brief: as §1

[4] = tested on: MCF-7 breast cancer cells; assay: MTT cell viability assay, MCF-7; details: Homo sapiens; for inhibition at 25 µM: MCF7; for IC50: MCF7, 72 h, read-out: IC50 against MCF-7 breast cancer cells line
Method in brief: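 After medium removal, MTT was added for 3 h at 37 °C in CO2, formazan dissolved in DMSO and absorbance read at 595 nm. Viability is relative to untreated cells, triplicates, n = 3, ±SD. IC50 comes from plotting percent viability against concentration.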

[5] = MDA-MB-231, 72 h, read-out: Cell viability (%) ±SD
[6] = Homo sapiens, MDA-MB-453, read-out: Cell viability (%) ±SD
[7] = MCF7, read-out: Cell viability (%) ±SD

COc1ccc(-c2cc(=O)n3c(ccn3Cc3cn([C@H]4O[C@@H](COC(C)=O)[C@H](OC(C)=O)[C@@H](OC(C)=O)[C@@H]4OC(C)=O)nn3)n2)cc1 (stereo in doubt) [Compound 23, (2S,3S,4R,5S,6S)-2-(Acetoxymethyl)-6-(4-((5-(4-methoxyphenyl)-7-oxopyrazolo[1,5-a]pyrimidin-1(7H)-yl)methyl)-1H-1,2,3-triazol-1-yl)tetrahydro-2H-pyran-3,4,5-triyl triacetate]
inhibition at 25 µM [1]: ~50% | viability at 10 µM [1, 5]: 65.1 ± 8.53% | viability at 25 µM [1, 5]: 49 ± 9.19% | viability at 50 µM [1, 5]: 34.3 ± 5.29% | viability at 1 µM (MDA-MB-453 cells; [6]): 80.6 ± 8% | viability at 10 µM (MDA-MB-453 cells; [6]): 88.4 ± 5.4% | viability at 25 µM (MDA-MB-453 cells; [6]): 77.1 ± 5.7% | IC50 against MDA-MB-453 cells (MDA-MB-453 cells): did not reach up to IC50 value | viability at 72 h, 25 µM [2]: 88.6 ± 1.5% | viability at 72 h, 50 µM [2]: 86.3 ± 2.9% | viability at 72 h, 100 µM [2]: 84.2 ± 3% | growth inhibitory activity against normal breast epithelial cell (MCF-10A) [3]: none of these compounds did have any growth inhibitory activity | inhibition at 25 µM [4]: ~50% | IC50 [4]: 9.24 µM | viability at 1 µM [4, 7]: 66.7 ± 1.18% | viability at 10 µM [4, 7]: 40.3 ± 3.6% | viability at 25 µM [4, 7]: 31.7 ± 4%

CC(=O)OC[C@@H]1O[C@H](n2cc(Cn3ccc4nc(-c5ccc(F)cc5)cc(=O)n43)nn2)[C@@H](OC(C)=O)[C@H](OC(C)=O)[C@H]1OC(C)=O (stereo in doubt) [Compound 26, (2S,3S,4R,5S,6S)-2-(Acetoxymethyl)-6-(4-((5-(4-fluorophenyl)-7-oxopyrazolo[1,5-a]pyrimidin-1(7H)-yl)methyl)-1H-1,2,3-triazol-1-yl)tetrahydro-2H-pyran-3,4,5-triyl triacetate]
inhibition at 25 µM [1]: ~50% | viability at 10 µM [1, 5]: 76.6 ± 9.76% | viability at 25 µM [1, 5]: 60 ± 8.47% | viability at 50 µM [1, 5]: 54.6 ± 5.61% | viability at 1 µM (MDA-MB-453 cells; [6]): 87.8 ± 3.2% | viability at 10 µM (MDA-MB-453 cells; [6]): 84.2 ± 11.5% | viability at 25 µM (MDA-MB-453 cells; [6]): 66.3 ± 5.8% | IC50 against MDA-MB-453 cells (MDA-MB-453 cells): did not reach up to IC50 value | viability at 72 h, 25 µM [2]: 87.8 ± 2.8% | viability at 72 h, 50 µM [2]: 85.6 ± 0.7% | viability at 72 h, 100 µM [2]: 82 ± 1.5% | growth inhibitory activity against normal breast epithelial cell (MCF-10A) [3]: none of these compounds did have any growth inhibitory activity | inhibition at 25 µM [4]: ~50% | IC50 [4]: 26.6 µM | viability at 1 µM [4, 7]: 80 ± 4.5% | viability at 10 µM [4, 7]: 65.8 ± 1.8% | viability at 25 µM [4, 7]: 52.8 ± 3%

CC(=O)OC[C@@H]1O[C@H](n2cc(Cn3ccc4nc(-c5ccc6c(c5)OCO6)cc(=O)n43)nn2)[C@@H](OC(C)=O)[C@H](OC(C)=O)[C@H]1OC(C)=O (stereo in doubt) [Compound 30, (2S,3S,4R,5S,6S)-2-(Acetoxymethyl)-6-(4-((5-(benzo[d][1,3]dioxol-5-yl)-7-oxopyrazolo[1,5-a]pyrimidin-1(7H)-yl)methyl)-1H-1,2,3-triazol-1-yl)tetrahydro-2H-pyran-3,4,5-triyl triacetate]
inhibition at 25 µM [1]: ~50% | viability at 10 µM [1, 5]: 86.6 ± 3.36% | viability at 25 µM [1, 5]: 55.2 ± 7.06% | viability at 50 µM [1, 5]: 42.8 ± 5.04% | viability at 1 µM (MDA-MB-453 cells; [6]): 99.2 ± 8.1% | viability at 10 µM (MDA-MB-453 cells; [6]): 74.8 ± 1.5% | viability at 25 µM (MDA-MB-453 cells; [6]): 61.4 ± 3.2% | IC50 against MDA-MB-453 cells (MDA-MB-453 cells): did not reach up to IC50 value | viability at 72 h, 25 µM [2]: 86.8 ± 5.3% | viability at 72 h, 50 µM [2]: 84.8 ± 3% | viability at 72 h, 100 µM [2]: 78.5 ± 3.4% | growth inhibitory activity against normal breast epithelial cell (MCF-10A) [3]: none of these compounds did have any growth inhibitory activity | inhibition at 25 µM [4]: ~50% | IC50 [4]: 18.5 µM | viability at 1 µM [4, 7]: 78.2 ± 2.6% | viability at 10 µM [4, 7]: 57.7 ± 2.4% | viability at 25 µM [4, 7]: 42.3 ± 7.6%

CC(=O)OC[C@@H]1O[C@H](n2cc(Cn3ccc4nc(-c5ccc(Br)cc5)cc(=O)n43)nn2)[C@@H](OC(C)=O)[C@H](OC(C)=O)[C@@H]1OC(C)=O (stereo in doubt) [Compound 33, (2S,3R,4R,5S,6S)-2-(Acetoxymethyl)-6-(4-((5-(4-bromophenyl)-7-oxopyrazolo[1,5-a]pyrimidin-1(7H)-yl)methyl)-1H-1,2,3-triazol-1-yl)tetrahydro-2H-pyran-3,4,5-triyl triacetate]
inhibition at 25 µM [1]: ~50% | viability at 10 µM [1, 5]: 66.7 ± 8.23% | viability at 25 µM [1, 5]: 63.3 ± 6.32% | viability at 50 µM [1, 5]: 47 ± 4.91% | viability at 1 µM (MDA-MB-453 cells; [6]): 88.8 ± 5.2% | viability at 10 µM (MDA-MB-453 cells; [6]): 78.3 ± 4.7% | viability at 25 µM (MDA-MB-453 cells; [6]): 67.6 ± 5.3% | IC50 against MDA-MB-453 cells (MDA-MB-453 cells): did not reach up to IC50 value | viability at 72 h, 25 µM [2]: 99.6 ± 2.2% | viability at 72 h, 50 µM [2]: 87.6 ± 1.7% | viability at 72 h, 100 µM [2]: 81.4 ± 2.6% | growth inhibitory activity against normal breast epithelial cell (MCF-10A) [3]: none of these compounds did have any growth inhibitory activity | inhibition at 25 µM [4]: ~50% | IC50 [4]: 7.32 µM | viability at 1 µM [4, 7]: 67 ± 4.7% | viability at 10 µM [4, 7]: 35 ± 2.5% | viability at 25 µM [4, 7]: 25 ± 2.9%

CC(=O)OC[C@@H]1O[C@H](n2cc(Cn3ccc4nc(-c5ccc(C(F)(F)F)cc5)cc(=O)n43)nn2)[C@@H](OC(C)=O)[C@H](OC(C)=O)[C@@H]1OC(C)=O (stereo in doubt) [Compound 36, (2S,3R,4R,5S,6S)-2-(Acetoxymethyl)-6-(4-((7-oxo-5-(4-(trifluoromethyl)phenyl)pyrazolo[1,5-a]pyrimidin-1(7H)-yl)methyl)-1H-1,2,3-triazol-1-yl)tetrahydro-2H-pyran-3,4,5-triyl triacetate]
inhibition at 25 µM [1]: ~50% | viability at 10 µM [1, 5]: 70.4 ± 5.36% | viability at 25 µM [1, 5]: 46.1 ± 3.32% | viability at 50 µM [1, 5]: 41.2 ± 1.26% | viability at 1 µM (MDA-MB-453 cells; [6]): 91.5 ± 4.6% | viability at 10 µM (MDA-MB-453 cells; [6]): 82.9 ± 1.2% | viability at 25 µM (MDA-MB-453 cells; [6]): 63.8 ± 1.7% | IC50 against MDA-MB-453 cells (MDA-MB-453 cells): did not reach up to IC50 value | viability at 72 h, 25 µM [2]: 88.6 ± 1.5% | viability at 72 h, 50 µM [2]: 86.1 ± 2.8% | viability at 72 h, 100 µM [2]: 84.2 ± 3% | growth inhibitory activity against normal breast epithelial cell (MCF-10A) [3]: none of these compounds did have any growth inhibitory activity | inhibition at 25 µM [4]: ~50% | IC50 [4]: 4.93 µM | viability at 1 µM [4, 7]: 52.3 ± 3.1% | viability at 10 µM [4, 7]: 32.4 ± 0.9% | viability at 25 µM [4, 7]: 28.1 ± 4.4%

CC(=O)OC[C@H]1O[C@H](n2cc(Cn3ccc4nc(-c5ccc(C(F)(F)F)cc5)cc(=O)n43)nn2)[C@@H](OC(C)=O)[C@@H](OC(C)=O)[C@@H]1OC(C)=O [Compound 45, (2R,3R,4S,5S,6S)-2-(Acetoxymethyl)-6-(4-((7-oxo-5-(4-(trifluoromethyl)phenyl)pyrazolo[1,5-a]pyrimidin-1(7H)-yl)methyl)-1H-1,2,3-triazol-1-yl)tetrahydro-2H-pyran-3,4,5-triyl triacetate]
viability at 10 µM [1, 5]: 96.8 ± 5.85% | viability at 25 µM [1, 5]: 91.1 ± 6% | viability at 50 µM [1, 5]: 87 ± 1.1%

CC(=O)OC[C@H]1O[C@H](n2cc(Cn3ccc4nc(-c5ccc(C(C)C)cc5)cc(=O)n43)nn2)[C@@H](OC(C)=O)[C@@H](OC(C)=O)[C@@H]1OC(C)=O [Compound 46, (2R,3R,4S,5S,6S)-2-(Acetoxymethyl)-6-(4-((5-(4-isopropylphenyl)-7-oxopyrazolo[1,5-a]pyrimidin-1(7H)-yl)methyl)-1H-1,2,3-triazol-1-yl)tetrahydro-2H-pyran-3,4,5-triyl triacetate]
viability at 10 µM [1, 5]: 80.6 ± 4.7% | viability at 25 µM [1, 5]: 75.5 ± 4.44% | viability at 50 µM [1, 5]: 83.5 ± 7.27%

CC(=O)OC[C@H]1O[C@H](n2cc(Cn3ccc4nc(-c5ccc6ccccc6c5)cc(=O)n43)nn2)[C@@H](OC(C)=O)[C@@H](OC(C)=O)[C@@H]1OC(C)=O [Compound 47, (2R,3R,4S,5S,6S)-2-(Acetoxymethyl)-6-(4-((5-(naphthalen-2-yl)-7-oxopyrazolo[1,5-a]pyrimidin-1(7H)-yl)methyl)-1H-1,2,3-triazol-1-yl)tetrahydro-2H-pyran-3,4,5-triyl triacetate]
viability at 10 µM [1, 5]: 102 ± 9.28% | viability at 25 µM [1, 5]: 89.8 ± 2.22% | viability at 50 µM [1, 5]: 81.5 ± 5.45%

CC(=O)OC[C@H]1O[C@H](n2cc(Cn3ccc4nc(-c5ccc6c(c5)OCO6)cc(=O)n43)nn2)[C@@H](OC(C)=O)[C@@H](OC(C)=O)[C@@H]1OC(C)=O [Compound 48, (2R,3R,4S,5S,6S)-2-(Acetoxymethyl)-6-(4-((5-(benzo[d][1,3]dioxol-5-yl)-7-oxopyrazolo[1,5-a]pyrimidin-1(7H)-yl)methyl)-1H-1,2,3-triazol-1-yl)tetrahydro-2H-pyran-3,4,5-triyl triacetate]
viability at 10 µM [1, 5]: 96.5 ± 4.91% | viability at 25 µM [1, 5]: 93.3 ± 3.6% | viability at 50 µM [1, 5]: 92.9 ± 9.08%

CC1=CC(=O)c2ccccc2C1=O [Menadione, menadione, reference compound]
viability at 20 µM [1, 5]: 23.8 ± 5.7%

COCCn1c2c([n+](Cc3cnccn3)c1C)C(=O)c1ccccc1C2=O [YM155, reference compound]
viability at 0.02 µM [1, 5]: 23.4 ± 3.13% | viability at 0.02 µM (MDA-MB-453 cells; [6]): 36.2 ± 1.5% | viability at 72 h, 0.02 µM [2]: 39.2 ± 1.6% | viability at 0.02 µM [4, 7]: 31.2 ± 1.7%
